A selection: hits, their analogues and other compounds. The true share with any hit is near 1.1%.
SR-BI DiI-HDL act = activators of SR-BI mediated DiI-HDL uptake, primary screen, ldlA[mSR-BI] CHO cells, DiI fluorescence; 3 h; 100 = double the neutral-control signal; activation, % at 12.5 µM; 0.096% of 320,000 active;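 active = mean replicate activation of at least 60% and every replicate at or above 60%; inconclusive = mean or all-replicate condition met, but not both; inactive = mean below 60% and not all replicates reaching 60%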;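 also: 0% = median plate neutral-control signal and 100% = twice that signal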
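Material – SR-BI-overexpressing, LDLR-lacking CHO cells · Medium – BSA-supplemented, HEPES-buffered Ham's F12, pH 7.4 · Doses – single concentration · Times – compound with DiI-HDL co-incubation, 3 h at 37 °C · Measured by – bottom-read fluorescence, 550/595 nm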
SR-BI HDL uptake = inhibitors of SR-BI mediated HDL lipid uptake, primary screen, ldlA[mSR-BI] cells, fluorescence, single point. 0.96% of 320,000 active. inhibition, % at 12.5 µM. ldlA[mSR-BI] CHO cells, DiI-HDL uptake fluorescence, 3 h. Scavenger receptor class B member 1 (Mus musculus), Q61009;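 active = mean replicate inhibition of at least 70% and a set share of replicates each scoring 70 or more; inconclusive = meets just one of the two criteria; inactive = fails both criteria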;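 also: 0% = median of neutral control wells and 100% = median of positive control wells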
GSK3B inh = human GSK3beta kinase inhibitors, primary screen, biochemical, cell-free homogeneous, HTS | activity score (negative = inhibition), % at 10 µM | Glycogen synthase kinase-3 beta (Homo sapiens), P49841 | 0.038% of 300,000 active | GST-GSK3beta kinase, ADP-Glo luminescence, 60 min; hits give low values;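 active = more than half of replicate wells score below -50%, meaning over 50% inhibition versus plate controls; inconclusive = some replicates but at most half score below -50%; inactive = no replicate scores below -50%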;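 also: 0% = median DMSO wells and -100% = median GW8510 positive control wells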
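Assay system: GST-tagged human GSK3beta kinase, cell-free; Input: 1.6 ng GSK3beta; Medium: Tris/MgCl2 kinase buffer; Timing: 60 min enzyme reaction, room temperature; Signal: ADP-Glo luminescence quantifying ADP generated by kinase; Evaluation: score relative to plate controls; Benchmarks: DMSO neutral wells and GW8510 at 20 µM as positive.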
CDK5 inh = inhibitors of human CDK5/p35 kinase, primary screen, biochemical, single concentration; inhibition, % at 10 µM; 0.01% of 330,000 active; AID 488839, 2010; Recombinant CDK5/p35, ADP-Glo luminescence, 60 min;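 active = highest replicate inhibition of at least 50% and at least 75% of replicates reaching 50%; inconclusive = only one of the two criteria met; inactive = both criteria failed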;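 also: plate controls were DMSO neutral control for no effect and GW8510 at 10 µM for full effect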
Target sequence (Q00535 whole entry, looked up): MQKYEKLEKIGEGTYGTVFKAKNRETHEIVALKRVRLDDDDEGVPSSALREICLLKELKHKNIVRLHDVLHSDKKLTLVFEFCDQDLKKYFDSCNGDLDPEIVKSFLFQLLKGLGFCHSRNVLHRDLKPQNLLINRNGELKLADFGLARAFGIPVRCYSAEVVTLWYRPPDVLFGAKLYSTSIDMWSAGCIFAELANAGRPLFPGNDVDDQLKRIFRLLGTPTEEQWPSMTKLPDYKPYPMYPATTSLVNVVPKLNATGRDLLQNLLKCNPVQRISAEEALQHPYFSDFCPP
Target sequence (Q15078 whole entry, looked up): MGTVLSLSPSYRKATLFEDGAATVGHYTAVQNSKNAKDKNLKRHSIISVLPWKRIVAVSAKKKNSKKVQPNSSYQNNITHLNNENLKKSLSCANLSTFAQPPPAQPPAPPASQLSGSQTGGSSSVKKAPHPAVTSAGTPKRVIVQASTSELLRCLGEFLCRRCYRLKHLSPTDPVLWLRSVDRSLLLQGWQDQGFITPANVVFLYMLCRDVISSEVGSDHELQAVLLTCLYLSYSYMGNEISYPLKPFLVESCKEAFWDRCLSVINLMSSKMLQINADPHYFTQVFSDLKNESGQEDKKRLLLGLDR
GSK3A inh = blockers of GSK3A enzyme activity – biochemical, luminescence, cell-free homogeneous, HTS, primary screen | GSK-3 alpha kinase, ADP-Glo luminescence, 60 min | 0.1% of 320,000 active | Glycogen synthase kinase-3 alpha (Homo sapiens), P49840 | inhibition, % at 10 µM | AID 2650, 2010;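 active = more than half of replicates show inhibition above 20%; inconclusive = some but at most half of replicates above 20% inhibition; inactive = no replicate shows inhibition above 20%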;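 also: GST-tagged GSK-3 alpha with peptide substrate and 25 µM ATP; 0% = DMSO neutral wells and 100% = GW8510 positive control wells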
DiI quench = counter-screen for SR-BI lipid transfer inhibitors: DiI fluorescence quenchers. AID 540326. 20% of 470 active. shares compounds with SR-BI HDL uptake. AC50, µM (series often up to 35 µM), for inactives: at the top dose activity change, negative = quenching. cell-free DiI-HDL fluorescence quenching, 30 min;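 active = quenching, a falling signal, with AC50 below a set limit tied to the top valid dose, actives reach about 32 µM in these data; inconclusive = no clear call, values can overlap the other calls; inactive = rising signal, and the rest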
* = called active by the depositor; ? = inconclusive; . = no result shown.

SMILES	SR-BI DiI-HDL act	SR-BI HDL uptake	GSK3B inh	CDK5 inh	GSK3A inh	DiI quench
CCOc1ccccc1COC(=O)c1cccc(-n2cnnn2)c1	-72	72*	1	1	2	1%
CCc1cc2cc3c(cc2nc1SCC(=O)OC(C)C)OCO3	-77	77*	2	3	0	4%
C[C@H](NS(=O)(=O)c1c(Cl)cccc1Cl)C(=O)NNC(=O)COc1ccccc1F	-11	11	.	-1	-1	.
COc1ccc(C(=O)CSc2nnc(CNC(=O)c3ccc(S(=O)(=O)N(C)C)cc3)o2)cc1	-78	78*	0	-1	-3	0%
Cc1c(Nc2nc3ccccc3nc2N2CCN(c3ccccc3)CC2)c(=O)n(-c2ccccc2)n1C	-72	?	3	-1	-3	-8%
COc1ccc(S(=O)(=O)N2CCC(C(=O)NC3CCCCC3)CC2)cc1C	9	-9	-1	1	0	.
Cc1ccccc1C(=O)NC1CC2CCCC(C1)N2C(=O)Nc1ccccc1 (configuration not stated)	15	-15	1	3	-2	-3%
CCC(=O)Nc1cccc(NC(=S)NC(=O)c2ccccc2)c1	-7	7	0	0	2	.
COc1ccc(CCNC(=O)CCC(=O)N2CC(C)Oc3ccc(Cl)cc32)cc1OC (configuration not stated)	-71	?	-6	0	0	-2%
CCC1CCCCN1C(=O)CSc1n[nH]c(N)n1 (configuration not stated)	-4	4	.	-8	1	.
COc1ccc(-c2cc(C(F)(F)F)nc(SCCC(=O)N3CCN4CCCC4C3)n2)cc1 (configuration not stated)	-73	?	-1	0	-1	-3%
COCCN(Cc1cn(C)nc1-c1ccc(Oc2ccccc2)cc1)C(C)C	-82	82*	3	0	-4	-4%
COc1ccc(CNC(=O)Cn2cc(C(F)(F)F)ccc2=O)cc1	10	-10	1	-1	2	.
O=C(Nc1ccc(N2CCOCC2)cc1)c1cccc(S(=O)(=O)N2CCC(Cc3ccccc3)CC2)c1	-93	93*	5	0	2	-15%
CCCCC(=O)Nc1cccc(NC(=O)c2ccccc2Br)c1	-74	74*	1	-1	-2	6%
Cc1coc2cc3oc(=O)ccc3cc12	25	-25	0	1	0	.
CCN1/C(=C/c2cccc[n+]2C)Sc2ccc(OC)cc21	-7	7	-5	0	3	.
CCOC(=O)c1[nH]c2c(c1C)C(=O)CC(c1ccco1)C2 (configuration not stated)	-57	57	0	0	-3	.
CSCCOC(=O)c1[nH]c2c(c1C)C(=O)CC(c1ccco1)C2 (configuration not stated)	-29	29	-3	0	-2	.
C[C@@H]1COC(=O)[C@H](NC(=O)OCC2c3ccccc3-c3ccccc32)C/C=C\C[C@@H](CC(=O)N[C@H](CO)Cc2ccccc2)C(=O)N1	-81	81*	.	-5	-1	-9%
CCOc1cc(N2CCOCC2)c(OCC)cc1NC(=O)c1cc(-c2ccco2)nc2ccccc12	-79	79*	-2	-1	1	24µM*
CNc1nc(-c2ccc3c(c2)CCN3C(=O)c2cccc(F)c2)cs1	.	.	3	2	0	.
COc1ccc2c(c1)OC[C@H]1[C@H]2N2C(=O)c3cc(Cl)ccc3NC(=O)[C@@]2(C)[C@H]1c1ccccc1	-72	72*	.	1	-4	-6%
Cc1cccc(COc2ccccc2C(=O)N(C)CC(=O)Nc2cccc(F)c2)c1	-37	37	.	0	-2	.
O=C(Nc1nc(-c2ccccn2)cs1)c1ccc(-c2ccccc2F)o1	-4	4	.	0	-2	-14%
SMILES	SR-BI DiI-HDL act	SR-BI HDL uptake	GSK3B inh	CDK5 inh	GSK3A inh	DiI quench
O=C1C2C3C=CC(C3)C2C(=O)N1c1cccc(N2C(=O)C3C4C=CC(C4)C3C2=O)n1 (configuration not stated)	2	-2	-5	-2	-1	-3%
Cc1oc(C(=O)O)cc1COc1ccc2c(C)cc(=O)oc2c1	-11	11	-1	0	-1	.
COc1ccccc1NC(=O)CN1CCN(CC(=O)Nc2ccc(OCc3ccccc3)cc2)CC1	-41	41	2	-1	0	-2%
CCc1ccc(NC(=O)C2CCCN(S(=O)(=O)c3ccc4[nH]c(=O)ccc4c3)C2)cc1 (configuration not stated)	-104	104*	-2	0	-2	-3%
N/C(=N\OC(=O)CCCc1ccccc1)c1ccccc1Cl	-18	18	0	1	-1	.
COc1cc(OC)c(/C=N/NC(=O)c2ccc(NC(C)=O)cc2)cc1Br	-71	?	-1	5	.	.
O=C(NN=Cc1ccc(F)cc1)c1cccc(S(=O)(=O)N2CCCC2)c1	-20	20	.	0	11	.
Cc1nc(NC(=O)c2ccccc2)sc1-c1csc(Nc2ccc(Cl)cc2)n1	.	.	-27	.	2	.
CC(=O)NCCC1CCN(C(=O)c2cc(COc3ccc(C)nc3)on2)CC1	-76	76*	3	1	-1	-6%
COC(=O)/C=C/c1ccc2c(c1)S(=O)(=O)N(c1cccc(OC)c1)[C@H]2CC(=O)OC	-87	87*	1	-1	-2	-5%
Cc1ccc(Cl)cc1Nc1nc(-c2sc(NC(=O)c3cccc(Cl)c3)nc2C)cs1	.	.	-1	.	2	.
O=C(C[C@@H]1C/C=C\CCCC(=O)OC[C@@H]2CCCN2C1=O)NCCO	2	-2	.	-1	-4	.
CCOC(=O)N1CCC(NC(=O)c2ccc3c(c2)N(Cc2ccc(F)cc2)CCS3)CC1	-72	72*	2	1	.	-11%
O=S(=O)(c1cccc(-c2csc(N/N=C/c3ccco3)n2)c1)N1CCOCC1	-72	72*	2	0	-3	.

Screening results (PubChem BioAssay)
